Screening data (PubChem)
Most compounds without a hit are left out; they make up all but 2.5% or so of the library.
S100A4 inh HTS = blocks human S100A4 binding to myosin IIA peptide | S100A4/TAMRA-MyoIIA peptide fluorescence polarization | inhibition, % at 10.7 µM | actives 0.14% (n = 360,000);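 active = mean inhibition of at least 70% across replicates, with every replicate also reaching that level; inconclusive = mean inhibition reaches 70% but some replicates fall short; inactive = mean inhibition below 70%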
Target sequence (P26447 whole entry, looked up): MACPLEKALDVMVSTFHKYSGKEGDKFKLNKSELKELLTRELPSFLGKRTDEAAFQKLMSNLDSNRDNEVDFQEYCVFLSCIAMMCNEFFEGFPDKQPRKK
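Material: S100A4 monomer protein | Medium: HEPES pH 7.2 with CaCl2, KCl, NaCl, DTT, Triton | Reagent: Labelled myosin peptide probe, 5 nM | Doses: One dose per compound | Times: 5 min incubation before reading | Benchmarks: Neutral control DMSO, positive control TFP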
FGF22 binding = shifts melting point of recombinant human FGF22; Q9HCT0; recombinant FGF22 thermal shift, SYPRO orange fluorescence; percent of sucrose octasulfate shift, DMSO zero; activity (Tm shift, normalised), % at 9.99 µM; actives 1.5% (n = 340,000); AID 651658;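 active = mean Tm shift, scaled 0 neutral to 100 positive control, at about 1.3% or above, every replicate too, limit read from the data; inconclusive = no clear call, values can overlap the other calls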
Target sequence (Q9HCT0 whole entry, looked up): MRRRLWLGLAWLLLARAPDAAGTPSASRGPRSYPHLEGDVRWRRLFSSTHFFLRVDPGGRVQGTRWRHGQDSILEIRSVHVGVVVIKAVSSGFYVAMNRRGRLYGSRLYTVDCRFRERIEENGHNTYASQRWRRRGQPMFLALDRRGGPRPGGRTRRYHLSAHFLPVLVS
SIRT5 inh = blocks human SIRT5 desuccinylation of peptide; Q9NXA8; Purified SirT5, succinyl-peptide AMC, trypsin-coupled fluorescence; inhibition, % at 15 µM; actives 1.1% (n = 330,000); AID 652115; in the data active = inhibition above about 15%; inconclusive = no clear call, values can overlap the other calls
Target sequence (Q9NXA8 whole entry, looked up): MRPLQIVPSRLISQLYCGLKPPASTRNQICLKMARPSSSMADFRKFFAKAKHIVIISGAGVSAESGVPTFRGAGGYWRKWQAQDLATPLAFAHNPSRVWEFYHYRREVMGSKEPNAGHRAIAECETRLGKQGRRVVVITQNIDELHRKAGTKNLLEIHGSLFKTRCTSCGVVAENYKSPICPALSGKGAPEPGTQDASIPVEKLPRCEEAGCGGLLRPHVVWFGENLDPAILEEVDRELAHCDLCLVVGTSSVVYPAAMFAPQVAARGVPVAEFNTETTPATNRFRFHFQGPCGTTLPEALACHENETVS
E-sel inducer = E-selectin induction on HUVECs; actives 0.37% (n = 260,000); P16581; activation, % at 7.58 µM; HUVEC E-selectin immunofluorescence imaging; normalized: neutral wells 0, TNF-alpha wells 100;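 active = mean E-selectin-positive cell signal at least 10% of the positive control, reached in at least 60% of replicates, without over 20% cell loss; inconclusive = no rule given, readout overlaps actives, possibly toxicity-flagged; inactive = the rest, including those meeting only one limit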
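Read-out basis: % PE-positive cells; Test system: HUVEC primary endothelial cells; Technique: immunofluorescence imaging; Dosing: single-point compound dose.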
miR-122 sensor = blocks miR-122 activity in Huh7 sensor cells; Huh7 miR-122 Renilla luciferase sensor, 48 h; neutral wells = 0, positive control = 100; activation (reporter increase), % at 12.5 µM; actives 0.3% (n = 340,000); AID 602342;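 active = mean replicate activation score at least 90 and every replicate individually at or above 90; inconclusive = only one of the two criteria met; inactive = neither criterion met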;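 also: higher luciferase means less miR-122 activity so hits act as miR-122 inhibitors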
* marks the source's active call; other numbers are inactive results; u = inconclusive; x = no result shown; [ ] = remark or other dose.

SMILES | S100A4 inh HTS | FGF22 binding | SIRT5 inh | E-sel inducer | miR-122 sensor
CO/N=C/CC(=O)c1ccc(-c2ccccc2)cc1 | -10 | 0 | 29* | x | x
C[C@H](CO)N1C[C@H](C)[C@@H](CN(C)Cc2ccc(C(F)(F)F)cc2)Oc2ccc(N(C)C)cc2C1=O | x | x | x | 0 | 98*[16.7 µM]
CC(=O)c1sc2nc(CSc3nncn3C)[nH]c(=O)c2c1C | 6 | 44* | 3 | 1 | x
C[C@]1(C(=O)NCc2cc(F)cc(C(F)(F)F)c2)C=C[C@@H](Cc2ccccc2)N1C(=O)c1ccccc1 | 0 | 0 | 34* | 0 | x
CC(C)CC(=O)N1CCN(Cc2ccccc2[N+](=O)[O-])CC1 | 2 | 0 | 32* | x | 6
Cc1ccc(S(=O)(=O)Nc2ccc3c(c2)C(=O)N([C@H](C)CO)C[C@@H](C)[C@H](CN(C)S(C)(=O)=O)OCCCC[C@@H](C)O3)cc1 | 125* | 0 | 3 | 0 | -2[16.7 µM]
COc1ccc(NC(=O)Nc2ccc3c(c2)C(=O)N([C@H](C)CO)C[C@@H](C)[C@H](CN(C)S(=O)(=O)c2cn(C)cn2)OCCCC[C@@H](C)O3)cc1 | x | 0 | x | 0 | 4[16.7 µM]
Cn1c(SCc2nc(-c3ccc(Cl)cc3)no2)nnc1-c1cccs1 | -1 | x | 33* | x | 44
c1ccc(Cn2cnc3ccccc32)cc1 | x | x | x | x | -6
CCc1nc2ccc(C(=O)N3CCN(c4ccc(Cl)cc4)CC3)cc2nc1CC | -1 | 0 | 0 | x | -1
C[C@@H]1CN([C@@H](C)CO)C(=O)c2cc(C#CCN(C)C)cnc2O[C@H]1CN(C)C(=O)c1ccc2c(c1)OCO2 | -4 | 0 | -3 | 0 | x
COc1cc(C)c(C(C)C)cc1S(=O)(=O)NC1CC(C)(C)NC(C)(C)C1 | -6 | 0 | -2 | x | 128*
C[C@@H]1CN([C@@H](C)CO)C(=O)c2cccc(NC(=O)Nc3ccccc3)c2O[C@H]1CN(C)Cc1ccc(C(F)(F)F)cc1 | 4 | -1 | 2 | 10 | 115*[16.7 µM]
C[C@H](CO)N1C[C@H](C)[C@@H](CN(C)C)Oc2ccc(NC(=O)CCCN(C)C)cc2CC1=O | 3 | 0 | -1 | 204* | -5[16.7 µM]
COCCn1c(=O)[nH]c(=O)c2c1nc(-c1ccc(-c3ccc(Cl)cc3[N+](=O)[O-])o1)n2Cc1ccccc1 | -4 | 0 | 2 | x | x
Cc1ccc(NC(=O)C(=O)c2c(-c3ccccc3)cc3ccccn23)cc1S(=O)(=O)N1CCOCC1 | x | x | x | x | 247*
C[C@H]1CN([C@@H](C)CO)C(=O)c2cccc(NC(=O)C3CC3)c2O[C@@H]1CN(C)Cc1ccc(C(F)(F)F)cc1 | -10 | 0 | -2 | 0 | 113*[16.7 µM]
COc1cccc2c(SCC(=O)N/N=C/c3ccc(O)cc3O)cc(C)nc12 | 1 | 3.0* | 0 | x | -5
C[C@@H](NC(=O)C[C@H]1C=C[C@H](NC(=O)C2CC2)[C@@H](CO)O1)c1ccccc1 | 7 | 0 | 17* | 0 | x
O=C(Nc1cccc(S(=O)(=O)Nc2ccc(Cl)cc2)c1)c1ccccn1 | 3 | 0 | 3 | 0 | 129*
CCNC(=O)[C@@H]1[C@@H](CO)[C@@H]2Cn3c(ccc(-c4cccnc4)c3=O)[C@@H]2N1Cc1ccc2c(c1)OCO2 | 37 | 0 | 23* | 0 | 6[16.7 µM]
Cc1noc(C)c1NC(=O)N(C)C[C@H]1Oc2ccc(NC(=O)c3ccncc3)cc2C(=O)N([C@H](C)CO)C[C@H]1C | -2 | 0 | -1 | 348* | 5[16.7 µM]
O=C(C[C@@H]1CC[C@@H](NC(=O)c2ccncc2)[C@H](CO)O1)Nc1ccccc1 | 0 | 0 | 2 | 0 | x
c1ccc(CC[C@@H]2CC[C@@H](CCc3ccccc3)N2)cc1 | 3 | 0 | x | 0 | -2
COc1ccccc1-c1ccc2c(c1)O[C@@H](CN(C)CC1CC1)[C@@H](C)CN([C@@H](C)CO)S2(=O)=O | x | x | x | 0 | 9[16.7 µM]
SMILES | S100A4 inh HTS | FGF22 binding | SIRT5 inh | E-sel inducer | miR-122 sensor
CCC1CCCCN1CCCNC(=O)c1c(O)nc2ccccn2c1=O (centres undefined) | -1 | 0 | 32* | x | -2
Cc1ccc(-c2cnc3c(c2)C(=O)N([C@H](C)CO)C[C@H](C)[C@@H](CN(C)CC2CCCC2)O3)cc1 | 7 | 0 | 3 | 0 | 9[16.7 µM]
COCC#Cc1cnc2c(c1)C(=O)N([C@H](C)CO)C[C@H](C)[C@@H](CN(C)C(=O)C1CCCCC1)O2 | -1 | 0 | 0 | 0 | 25[16.7 µM]
C[C@@H]1CN([C@@H](C)CO)C(=O)c2cccc(NC(=O)Nc3ccc4c(c3)OCO4)c2O[C@@H]1CN(C)C | 5 | 0 | 0 | x | -1[16.7 µM]
O=C(NNC(=S)NC(=O)c1ccco1)c1ccc(F)cc1 | 0 | 6.2* | 3 | x | x
O=C(COc1cccc2cccnc12)NCC(F)(F)F | x | x | x | x | 3
CC(=O)Cc1nsc(NC(=O)c2ccc(Br)o2)n1 | 2 | 0 | -5 | x | 2
Cc1nonc1CN(C)C(=O)c1ccc(OC2CCN(Cc3ccccn3)CC2)cc1 | -2 | 44* | 1 | 0 | x
COC(=O)C[C@@H]1CC[C@H]2[C@@H](COc3ccc(NC(=O)c4ccc(OC)cc4)cc3C(=O)N2C)O1 | 0 | x | 3 | 0 | 50[16.7 µM]
O=C1N[C@@H](Cc2ccccc2)[C@@H](c2ccco2)O1 | 2 | 0 | 45* | 0 | 5
O=C1C(=Cc2cn(-c3ccccc3)nc2-c2ccc(OCc3ccccc3)cc2)SC(=S)N1CCS(=O)(=O)O | 2 | 0 | 1 | 0 | -1
C[C@H](CO)N1C[C@H](C)[C@H](CN(C)C(=O)Nc2ccc(F)cc2)OCCCC[C@H](C)Oc2ccc(NC(=O)Nc3ccccc3)cc2C1=O | -12 | 0 | 13 | 0 | 6[16.7 µM]
CC1CCCN(C(=O)COc2ccc(NC(=O)c3cccs3)cc2)C1 (centres undefined) | -2 | 44* | -1 | 0 | x
C[C@@H]1CN([C@@H](C)CO)C(=O)c2cc(NC(=O)CCCN(C)C)ccc2O[C@@H]1CN(C)Cc1ccc2c(c1)OCO2 | 19 | 0 | -3 | 2 | x
Cc1ccc(-c2n[nH]c(=S)n2/N=C/c2cccs2)cc1 | 2 | 0 | 29* | 1 | 2
CO[C@H]1CN(C)C(=O)c2cc(NC(C)=O)ccc2OC[C@@H](C)N(Cc2ccccn2)C[C@@H]1C | 1 | 0 | -4 | 0 | -3[16.7 µM]
COC(=O)c1cc(OC)c(OC)cc1NC(=O)c1cc(OC)cc(OC)c1 | -6 | 0 | 16* | x | -9
Cc1noc(C)c1NC(=O)Nc1ccc2c(c1)CC(=O)N([C@@H](C)CO)C[C@@H](C)[C@@H](CN(C)S(=O)(=O)c1cccs1)O2 | -2 | 1 | 5 | -9 | -2[16.7 µM]
O=C(CC1CC1)N1CC(=O)N2[C@H](C1)[C@@H](c1ccc(C#Cc3ccccc3)cc1)[C@@H]2CO | -51 | x | -4 | -1 | x
Cc1occc1C(=O)N/N=C/C=C/c1ccc(N(C)C)cc1 | -7 | -1 | 0 | 0 | 4
Cc1ccc(S(=O)(=O)N(C)C[C@@H]2OCCCC[C@@H](C)Oc3ccc(NS(=O)(=O)c4c(C)noc4C)cc3C(=O)N([C@@H](C)CO)C[C@@H]2C)cc1 | -5 | 0 | 5 | x | 3[16.7 µM]
C/C(=C\c1ccccc1)CN1CCN(Cc2ccc(C)o2)C(CCO)C1 (centres undefined) | 34 | 44* | -3 | x | 0
C[C@@H]1CN([C@H](C)CO)C(=O)c2cccc(NC(=O)Nc3ccccc3)c2O[C@H]1CN(C)Cc1ccncc1 | -3 | 0 | -1 | 0 | -2[16.7 µM]
C[C@@H]1CCCCO[C@H](CN(C)C(=O)Nc2ccc(C(F)(F)F)cc2)[C@@H](C)CN([C@@H](C)CO)C(=O)c2cc(NC(=O)C3CCCCC3)ccc2O1 | 7 | 0 | 4 | 1 | 7[16.7 µM]
COc1ccc(NS(=O)(=O)c2cc(NC(=O)CCc3ccc(OC)c(OC)c3)ccc2N2CCOCC2)cc1 | -4 | 0 | -2 | 0 | 118*
CCCCCCc1ccc(OCC(=O)OC)cc1OCC(=O)OC | 6 | 0 | 23* | x | x
COc1ccccc1CC(=O)NNC(=O)c1cccs1 | 1 | 44* | -6 | x | 7
